Results: ChEMBL document CHEMBL1145359, “Synthesis and anticonvulsant activity of 4-(2-(2,6-dimethylphenylamino)-2-oxoethylamino)-N-(substituted)butanamides: a pharmacophoric hybrid approach” (Bioorg Med Chem Lett, 2007)
Calls of active or inactive are those of the source.

Key:
Mus musculus [1] = experiment: Anticonvulsant activity against subcutaneous picrotoxin-induced seizure in mouse at 100 mg/kg, ip after 0.5 hrs; assay type: functional, organism-based; set-up: dose 100 mg/kg
Method in brief: (§1)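 Mice given intraperitoneal doses of 30, 100 and 300 mg/kg, with a vehicle-only control, then challenged with subcutaneous picrotoxin. Protection assessed at 0.5 h and 4 h after dosing. Recorded value is the lowest dose protecting half or more of the animals; a dash means no activity at 300 mg/kg.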

Mus musculus [2] = experiment: Anticonvulsant activity against subcutaneous pentylenetetrazole-induced seizure in mouse at 300 mg/kg, ip after 0.5 hrs; assay type: functional, organism-based; set-up: dose 300 mg/kg
Method in brief: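 Intraperitoneal dosing in mice at 30, 100 or 300 mg/kg, followed 0.5 h later by a subcutaneous pentylenetetrazole challenge, scoring protection against seizures (a seizure-threshold test). The value recorded is the minimum dose active in half or more of the mice. A dash means no activity at 300 mg/kg. A vehicle-treated control group was included.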

Mus musculus [3] = experiment: Acute neurotoxicity in mouse at 300 mg/kg, ip after 4 hrs by rotarod test; assay type: toxicity, organism-based; set-up: dose 300 mg/kg, route intraperitoneal; conditions: in vivo
Method in brief: (§2)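 Mice dosed intraperitoneally at 30, 100 and 300 mg/kg; motor impairment scored at 0.5 h and 4 h after dosing. The value recorded is the minimum dose at which the effect appeared in half or more of the mice. A dash means no effect at the top dose of 300 mg/kg. A vehicle-treated control group was included.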

Mus musculus [4] = experiment: Anticonvulsant activity against maximal-electroshock-induced seizure in mouse at 100 mg/kg, ip after 0.5 hrs; assay type: functional, organism-based; set-up: dose 100 mg/kg
Method in brief: (§3)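 Mice received the compound intraperitoneally at 30, 100 or 300 mg/kg and were challenged with maximal electroshock 0.5 h later, scoring prevention of seizure spread. The value recorded is the minimum dose protecting half or more of the mice. A dash means no activity up to 300 mg/kg. A vehicle-treated control group was included.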

Mus musculus [5] = experiment: Anticonvulsant activity against subcutaneous picrotoxin-induced seizure in mouse at 300 mg/kg, ip after 4 hrs; assay type: functional, organism-based; set-up: dose 300 mg/kg; method in brief: as §1
Mus musculus [6] = experiment: Acute neurotoxicity in mouse at 300 mg/kg, ip after 0.5 hrs by rotarod test; assay type: toxicity, organism-based; set-up: dose 300 mg/kg, route intraperitoneal; conditions: in vivo; method in brief: as §2
Mus musculus [7] = experiment: Anticonvulsant activity against maximal-electroshock-induced seizure in mouse at 300 mg/kg, ip after 0.5 hrs; assay type: functional, organism-based; set-up: dose 300 mg/kg; method in brief: as §3
Mus musculus [8] = experiment: Anticonvulsant activity against subcutaneous picrotoxin-induced seizure in mouse at 30 mg/kg, ip after 0.5 hrs; assay type: functional, organism-based; set-up: dose 30 mg/kg; method in brief: as §1
Mus musculus [9] = experiment: Anticonvulsant activity against subcutaneous picrotoxin-induced seizure in mouse at 100 mg/kg, ip after 4 hrs; assay type: functional, organism-based; set-up: dose 100 mg/kg; method in brief: as §1
Mus musculus [10] = experiment: Anticonvulsant activity against subcutaneous pentylenetetrazole-induced seizure in mouse at 100 mg/kg, ip after 0.5 hrs; assay type: functional, organism-based; set-up: dose 100 mg/kg
Method in brief: (§4)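 Mice dosed intraperitoneally at 30, 100 and 300 mg/kg, with a vehicle-treated control, then challenged with subcutaneous pentylenetetrazole to detect elevation of seizure threshold. Read 0.5 h after dosing.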

Mus musculus [11] = experiment: Acute neurotoxicity in mouse at 100 mg/kg, ip after 0.5 hrs by rotarod test; assay type: toxicity, organism-based; set-up: dose 100 mg/kg, route intraperitoneal; conditions: in vivo; method in brief: as §2
Mus musculus [12] = experiment: Anticonvulsant activity against subcutaneous picrotoxin-induced seizure in mouse at 30 mg/kg, ip after 4 hrs; assay type: functional, organism-based; set-up: dose 30 mg/kg; method in brief: as §1
Mus musculus [13] = experiment: Anticonvulsant activity against subcutaneous pentylenetetrazole-induced seizure in mouse at 30 mg/kg, ip after 0.5 hrs; assay type: functional, organism-based; set-up: dose 30 mg/kg; method in brief: as §4
Mus musculus [14] = experiment: Anticonvulsant activity against subcutaneous picrotoxin-induced seizure in mouse at 10 mg/kg, ip after 0.5 hrs; assay type: functional, organism-based; set-up: dose 10 mg/kg
Mus musculus [15] = experiment: Acute neurotoxicity in mouse at 100 mg/kg, ip after 4 hrs by rotarod test; assay type: toxicity, organism-based; set-up: dose 100 mg/kg, route intraperitoneal; conditions: in vivo; method in brief: as §2
Mus musculus [16] = experiment: Anticonvulsant activity against maximal-electroshock-induced seizure in mouse at 30 mg/kg, ip after 0.5 hrs; assay type: functional, organism-based; set-up: dose 30 mg/kg; method in brief: as §3

| Compound | Activity (Mus musculus [1]) | Activity (Mus musculus [2]) | Activity (Mus musculus [3]) | Activity (Mus musculus [4]) | Activity (Mus musculus [5]) | Activity (Mus musculus [6]) | Activity (Mus musculus [7]) | Activity (Mus musculus [8]) | Activity (Mus musculus [9]) | Activity (Mus musculus [10]) | Activity (Mus musculus [11]) | Activity (Mus musculus [12]) | Activity (Mus musculus [13]) | Activity (Mus musculus [14]) | Activity (Mus musculus [15]) | Activity (Mus musculus [16]) |
| --- | --- | --- | --- | --- | --- | --- | --- | --- | --- | --- | --- | --- | --- | --- | --- | --- |
| Cc1cccc(C)c1NC(=O)CNCCCC(=O)Nc1ccccc1 | Active | inactive | Active | Active | inactive | Active |  |  |  |  |  |  |  |  |  |  |
| Cc1cccc(C)c1NC(=O)CNCCCC(=O)N1CCN(c2cccc(C(F)(F)F)c2)CC1 |  | inactive | Not Active |  |  | Not Active | inactive | Active | Active |  |  |  |  |  |  |  |
| Cc1cccc(NC(=O)CCCNCC(=O)Nc2c(C)cccc2C)c1 |  | inactive | Not Active |  |  | Active | inactive | Active | Active |  |  |  |  |  |  |  |
| CCC1(C)CC(=O)NC1=O (centres undefined) [ETHOSUXIMIDE] |  |  | Not Active |  | inactive | Not Active | inactive |  |  | Active |  |  |  |  |  |  |
| Cc1cccc(C)c1NC(=O)CNCCCC(=O)N1CCCCC1 | Active | inactive | Active | Active | inactive |  |  |  |  |  | Active |  |  |  |  |  |
| Cc1cccc(C)c1NC(=O)CCCNCC(=O)Nc1c(C)cccc1C |  |  | Not Active | Active |  | Active |  |  |  |  |  | Active | Active | Active |  |  |
| CCCCN(CCCC)C(=O)CCCNCC(=O)Nc1c(C)cccc1C |  | inactive | Not Active | Active |  | Active |  | Active | Active |  |  |  |  |  |  |  |
| O=C1NC(=O)C(c2ccccc2)(c2ccccc2)N1 [PHENYTOIN] |  | inactive |  |  | inactive |  |  |  |  |  | Active |  |  |  | Active | Active |
| CCC1(c2ccccc2)C(=O)NC(=O)NC1=O [PHENOBARBITAL] |  |  | Active | Active |  |  |  | Active | Active |  | Active |  | Active |  |  |  |
| Cc1cccc(C)c1NC(=O)CNCCCC(=O)Nc1ccccc1Br |  | inactive | Active | Active |  | Active |  | Active |  |  |  | Active |  |  |  |  |
| Cc1ccc(NC(=O)CCCNCC(=O)Nc2c(C)cccc2C)c(C)c1 | Active | Active | Active | Active |  | Active |  |  | Active |  |  |  |  |  |  |  |
| Cc1cccc(C)c1NC(=O)CNCCCC(=O)O |  | inactive | Not Active | Active |  | Active |  | Active | Active |  |  |  |  |  |  |  |
| Cc1cccc(C)c1NC(=O)CNCCCC(=O)N1CCC(C)CC1 | Active | inactive |  |  |  |  | inactive |  | Active |  | Active |  |  |  | Active |  |
| Cc1cccc(C)c1NC(=O)CNCCCC(=O)N(c1ccccc1)c1ccccc1 | Active | inactive | Not Active |  | Active | Active | Active |  |  |  |  |  |  |  |  |  |
| Cc1cccc(C)c1NC(=O)CNCCCC(=O)Nc1cccc(Cl)c1C | Active | inactive | Not Active | Active |  | Active |  |  | Active |  |  |  |  |  |  |  |
| Cc1cccc(C)c1NC(=O)CNCCCC(=O)N(C)C | Active | inactive | Active |  |  | Not Active | inactive |  | Active |  |  |  |  |  |  |  |
